Results: ChEMBL document CHEMBL2434964, “Novel 1H-pyrrolo[2,3-b]pyridine derivative nortopsentin analogues: synthesis and antitumor activity in peritoneal mesothelioma experimental models” (J Med Chem, 2013)
Calls of active or inactive are those of the source. The calls are words filed in the database; no cut-off is given here.

Columns and labels:
[1] = Cell cycle arrest in human Meso2 cells assessed as accumulation at G2/M phase at IC50 after 72 hrs by propidium iodide staining-based FACS-flow cytometry relative to control; format: functional
[2] = (§1) Cytotoxicity against human STO cells assessed as growth inhibition after 72 hrs by MTS assay; format: functional, cell-based
Procedure, shortened: (§2)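 Log-phase cells, 4500 per well, plated 24 h, then given 0.1–100 μM compound for 72 h; vehicle (DMSO) controls. MTS read-out at 490 nm as % of DMSO-treated cells. IC50 taken graphically from the dose-response curve. Eight replicates; mean ± SD of at least three independent experiments.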

STO [3] = assay: as §1; format: functional, cell-based; procedure, shortened: as §2
[4] = (§3) Cytotoxicity against human cells Meso2 assessed as growth inhibition after 72 hrs by MTS assay; format: functional, cell-based; conditions: Meso2, 72 h; procedure, shortened: as §2
Homo sapiens = species: Homo sapiens; assay: as §3; format: functional, cell-based; procedure, shortened: as §2
[5] = Cytotoxicity against human W138 cells assessed as growth inhibition after 72 hrs by MTS assay; format: cell-based; conditions: WI-38, 72 h; procedure, shortened: as §2
[6] = Antitumor activity against human STO cells xenografted in athymic nude mouse assessed as tumor volume inhibition at 25 mg/kg, ip qd for 4 to 5 days per week for 3 weeks measured on day 17 post dose; format: functional; conditions: route intraperitoneal
Procedure, shortened: (§4)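 Female athymic Swiss nude mice, 8-10 weeks old; 10⁷ exponentially growing STO cells injected s.c. into right flank. Dosing i.p. qdx4-5/wx3w, starting the day after cell injection. Tumor volume = d²xD/2. TVI% = 100-(mean TV treated/mean TV control x 100), read 17 days after end of treatment (day 35). Two-tailed Student's t test.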

[7] = Cell cycle arrest in human STO cells assessed as accumulation at G2/M phase at IC50 after 72 hrs by propidium iodide staining-based FACS-flow cytometry relative to control; format: functional
Mus musculus [8] = assay: Toxicity in athymic nude mouse xenografted with human STO cells assessed as body weight loss at 25 mg/kg, ip qd for 4 to 5 days per week for 35 days measured on day 17 post dose; format: organism-based; parameters: dose 25 mg/kg, route intraperitoneal; conditions: in vivo, in the assay text read “for 3 weeks measured on day 35” for “for 35 days measured on day 17 post dose”
Procedure, shortened: (§5)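 Female athymic Swiss nude mice bearing s.c. STO flank xenografts (10⁷ cells). Dosing i.p. qdx4-5/wx3w, starting the day after cell injection. Toxicity recorded as % body weight loss and lethal toxicity. Deaths in treated mice before the first control death were counted as toxic.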

Mus musculus [9] = assay: Toxicity in athymic nude mouse xenografted with human STO cells assessed as mortality at 25 mg/kg, ip qd for 4 to 5 days per week for 3 weeks measured on day 17 post dose; format: organism-based; parameters: dose 25 mg/kg, route intraperitoneal; conditions: in vivo
Procedure, shortened: (§6)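 Female athymic Swiss nude mice, 8-10 weeks old, given 10⁷ exponentially growing STO cells s.c. in the right flank. Dosing i.p. qdx4-5/wx3w, starting the day after cell injection. Toxicity was scored as body weight loss and lethal toxicity, reported as toxic deaths per treated group (n=8). Deaths in treated mice before the first control death were counted as toxic.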

[10] = target: Cyclin-dependent kinase 1/cyclin B1 (Homo sapiens, UniProt P06493); assay: Inhibition of human recombinant CDK1/cyclin B after 30 mins by fluorescence assay; format: protein-complex assay
Sequence of Cyclin-dependent kinase 1/cyclin B1 (P06493 whole entry): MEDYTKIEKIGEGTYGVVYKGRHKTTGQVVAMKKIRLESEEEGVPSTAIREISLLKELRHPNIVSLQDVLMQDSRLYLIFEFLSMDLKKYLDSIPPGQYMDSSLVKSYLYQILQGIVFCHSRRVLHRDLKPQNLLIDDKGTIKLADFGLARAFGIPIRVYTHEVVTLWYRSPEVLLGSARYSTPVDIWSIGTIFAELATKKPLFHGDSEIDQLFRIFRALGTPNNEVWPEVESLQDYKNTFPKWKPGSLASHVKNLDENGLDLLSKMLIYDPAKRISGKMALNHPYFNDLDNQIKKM
Sequence of Cyclin-dependent kinase 1/cyclin B1 (P14635 whole entry, further chain): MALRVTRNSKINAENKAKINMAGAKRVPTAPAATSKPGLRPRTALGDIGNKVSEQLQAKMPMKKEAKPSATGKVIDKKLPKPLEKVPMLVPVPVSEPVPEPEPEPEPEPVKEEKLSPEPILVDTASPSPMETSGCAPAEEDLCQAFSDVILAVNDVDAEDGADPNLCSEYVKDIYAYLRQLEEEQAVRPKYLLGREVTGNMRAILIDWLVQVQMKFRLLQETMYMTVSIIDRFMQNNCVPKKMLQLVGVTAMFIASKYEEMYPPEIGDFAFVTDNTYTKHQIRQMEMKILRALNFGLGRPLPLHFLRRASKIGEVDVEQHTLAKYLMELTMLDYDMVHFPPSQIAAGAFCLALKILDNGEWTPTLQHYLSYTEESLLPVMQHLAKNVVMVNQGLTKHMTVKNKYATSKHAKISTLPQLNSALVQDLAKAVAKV
Procedure, shortened: (§7)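 Recombinant kinases (CDK1/cyclin B; GSK3β) in Omnia fluorescence assay with peptide substrate, ATP and DTT in kinase buffer, run 30 min at 30°C. Compound range 0.05-50 μM. Fluorescence read at ex 360/em 485 nm. IC50 taken graphically; mean ± SD of three independent experiments.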

[11] = target: Glycogen synthase kinase-3 beta (Homo sapiens, UniProt P49841); assay: Inhibition of human GSK-3 beta after 30 mins by fluorescence assay; procedure, shortened: as §7
Sequence of Glycogen synthase kinase-3 beta (P49841 whole entry): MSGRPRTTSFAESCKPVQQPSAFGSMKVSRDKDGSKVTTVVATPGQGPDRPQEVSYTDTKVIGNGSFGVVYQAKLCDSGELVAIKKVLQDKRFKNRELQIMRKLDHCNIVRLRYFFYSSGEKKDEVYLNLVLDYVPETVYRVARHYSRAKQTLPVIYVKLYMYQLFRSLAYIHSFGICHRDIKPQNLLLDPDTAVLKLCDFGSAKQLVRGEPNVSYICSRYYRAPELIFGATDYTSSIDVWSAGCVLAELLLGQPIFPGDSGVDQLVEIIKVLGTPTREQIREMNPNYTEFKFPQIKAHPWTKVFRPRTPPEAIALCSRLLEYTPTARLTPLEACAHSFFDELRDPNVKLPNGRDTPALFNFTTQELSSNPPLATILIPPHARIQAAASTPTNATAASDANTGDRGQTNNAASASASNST

[12] = target: Cyclin-dependent kinase 1/cyclin B1 (Homo sapiens) (UniProt P06493+P14635); assay: Inhibition of CDK1/cyclin B in human STO cells using histone H1 as substrate assessed as histone H1 phosphorylation preincubated at IC50 by immunoprecipitate-based densitometric analysis; format: cell-based; conditions: TDE = time-dependent effect
Sequence of Cyclin-dependent kinase 1/cyclin B1 (Homo sapiens) (P06493 whole entry, looked up): as the sequence (P06493 whole entry) above
Sequence of Cyclin-dependent kinase 1/cyclin B1 (Homo sapiens) (P14635 whole entry, looked up): as the sequence (P14635 whole entry, further chain) above
Procedure, shortened: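 STO cells exposed at IC50 for 24, 48 and 72 h, with DMSO controls. Lysates immunoprecipitated with anti-cyclin B1, 4 h at 4°C. Precipitates incubated 20 min at 30°C with 3 μg histone H1, MgCl₂, cold ATP and [γ32P]ATP, pH 7.5. Products run on 12% SDS gel and quantified by densitometry as % of DMSO control.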

STO [13] = assay: Induction of apoptosis in human STO cells assessed as inhibition of survivin phosphorylation at Thr34 at IC50 by Western blotting analysis; format: functional, cell-based
[14] = Induction of apoptosis in human Meso2 cells assessed as increase in caspase 3 activation at IC80 after 72 hrs by DEVD-pNA substrate-based spectrofluorometric analysis relative to control; format: functional
Procedure, shortened: (§8)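 Cells exposed 72 h at IC80, with 1% (v/v) DMSO controls. Caspase-9 activity read as LEHD-pNA cleavage and caspase-3 as DEVD-pNA cleavage, by spectrofluorometry (ex 380 nm/em 460 nm), reported as rfu. Mean ± SD of at least three experiments.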

[15] = Induction of apoptosis in human Meso2 cells assessed as increase in caspase 9 activation at IC80 after 72 hrs by LEHD-pNA substrate-based spectrofluorometric analysis relative to control; format: functional; procedure, shortened: as §8
[16] = Induction of apoptosis in human STO cells assessed as increase in caspase 3 activation at IC80 after 72 hrs by DEVD-pNA substrate-based spectrofluorometric analysis relative to control; format: functional; procedure, shortened: as §8
Meso2 [17] = assay: Induction of apoptosis in human Meso2 cells assessed as DNA fragmentation at IC50 by fluorescence microscopy relative to control; format: functional, cell-based; conditions: TDE = time-dependent effect
[18] = Induction of apoptosis in human STO cells assessed as increase in caspase 9 activation at IC80 after 72 hrs by LEHD-pNA substrate-based spectrofluorometric analysis relative to control; format: functional; procedure, shortened: as §8
STO [19] = assay: Induction of apoptosis in human STO cells assessed as DNA fragmentation at IC50 by fluorescence microscopy relative to control; format: functional, cell-based; conditions: TDE = time-dependent effect
Meso2 [20] = assay: Induction of apoptosis in human Meso2 cells assessed as chromatin condensation at IC50 by fluorescence microscopy relative to control; format: functional, cell-based; conditions: TDE = time-dependent effect
STO [21] = assay: Induction of apoptosis in human STO cells assessed as chromatin condensation at IC50 by fluorescence microscopy relative to control; format: functional, cell-based; conditions: TDE = time-dependent effect
[22] = Cell cycle arrest in human Meso2 cells assessed as increase in sub-G1 phase accumulation at IC50 after 72 hrs by propidium iodide staining-based FACS-flow cytometry relative to control; format: functional
[23] = Cell cycle arrest in human STO cells assessed as increase in sub-G1 phase accumulation at IC50 after 72 hrs by propidium iodide staining-based FACS-flow cytometry relative to control; format: functional
[24] = Cell cycle arrest in human Meso2 cells assessed as reduction of cells at G1 phase at IC50 after 48 to 72 hrs by propidium iodide staining-based FACS-flow cytometry relative to control; format: functional
[25] = Cell cycle arrest in human STO cells assessed as reduction of cells at G1 phase at IC50 after 48 to 72 hrs by propidium iodide staining-based FACS-flow cytometry relative to control; format: functional
[26] = Cell cycle arrest in human Meso2 cells assessed as accumulation at G2/M phase at IC50 after 48 hrs by propidium iodide staining-based FACS-flow cytometry relative to control; format: functional
[27] = Cell cycle arrest in human STO cells assessed as accumulation at G2/M phase at IC50 after 48 hrs by propidium iodide staining-based FACS-flow cytometry relative to control; format: functional
Meso2 [28] = assay: Induction of apoptosis in human Meso2 cells assessed as increase in caspase 3 activation at 4 to 8 uM hrs by DEVD-pNA substrate-based spectrofluorometric analysis in presence of paclitaxel; format: functional, cell-based
STO [29] = assay: Induction of apoptosis in human STO cells assessed as increase in caspase 3 activation at 0.3 to 0.6 uM hrs by DEVD-pNA substrate-based spectrofluorometric analysis in presence of paclitaxel; format: functional, cell-based
Meso2 [30] = assay: Induction of apoptosis in human Meso2 cells assessed as increase in caspase 3 activation at 4 to 8 uM hrs by DEVD-pNA substrate-based spectrofluorometric analysis relative to control; format: functional, cell-based
STO [31] = assay: Induction of apoptosis in human STO cells assessed as increase in caspase 3 activation at 0.3 to 0.6 uM hrs by DEVD-pNA substrate-based spectrofluorometric analysis relative to control; format: functional, cell-based
[32] = Antitumor activity against human STO cells xenografted in athymic nude mouse assessed as tumor volume inhibition at 50 mg/kg, ip qd for 4 to 5 days per week for 3 weeks measured on day 17 post dose; format: functional; conditions: route intraperitoneal; procedure, shortened: as §4
Mus musculus [33] = assay: Toxicity in athymic nude mouse xenografted with human STO cells assessed as body weight loss at 50 mg/kg, ip qd for 4 to 5 days per week for 3 weeks measured on day 17 post dose; format: organism-based; parameters: dose 50 mg/kg, route intraperitoneal; conditions: in vivo; procedure, shortened: as §5
Mus musculus [34] = assay: Toxicity in athymic nude mouse xenografted with human STO cells assessed as mortality at 50 mg/kg, ip qd for 4 to 5 days per week for 3 weeks measured on day 17 post dose; format: organism-based; parameters: dose 50 mg/kg, route intraperitoneal; conditions: in vivo; procedure, shortened: as §6
Meso2 [35] = assay: Potentiation of paclitaxel-induced cytotoxicity in human Meso2 cells assessed as inhibition of cell survival at 2 to 8 uM after 72 hrs by MTS assay; format: functional, cell-based
Procedure, shortened: (§9)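 Paclitaxel given for 24 h, then test compound added for 72 h more. Fixed paclitaxel:compound ratios were 1:100 in STO and 1:333 in MesoII. Survival by MTS at 490 nm. Expected additive effect taken as the product of single-agent effects. Interaction scored by Chou–Talalay combination index (<1 synergy).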

STO [36] = assay: Potentiation of paclitaxel-induced cytotoxicity in human STO cells assessed as inhibition of cell survival at 0.15 to 0.6 uM after 72 hrs by MTS assay; format: functional, cell-based; procedure, shortened: as §9
Meso2 [37] = assay: Induction of apoptosis in human Meso2 cells assessed as increase in caspase 3 activation at 12 to 24 […] hrs by DEVD-pNA substrate-based spectrofluorometric analysis relative to control; format: functional, cell-based
STO [38] = assay: Induction of apoptosis in human STO cells assessed as increase in caspase 3 activation at 3 to 6 nM hrs by DEVD-pNA substrate-based spectrofluorometric analysis relative to control; format: functional, cell-based

SMILES	Activity [1] [%]	IC50 [2] [µM]	inhibition (STO [3])	IC50 [4] [µM]	inhibition (Homo sapiens)	IC50 [5] [µM]	Activity [7] [%]	IC50 [10] [µM]	IC50 [11] [µM]	inhibition [12]	inhibition (STO [13])	Activity (Meso2 [17])	Activity (STO [19])	Activity (Meso2 [20])	Activity (STO [21])	Activity [22] [%]	Activity [23] [%]	Activity [24]	Activity [25]	Activity [26] [%]	further results
Cn1cc(-c2nc(-c3cn(C)c4ncccc34)cs2)c2cc(F)ccc21	41.9	0.43	Dose-dependent effect	4.85	Dose-dependent effect	> 100	41.9	0.86	35.7	tde	Active	tde	tde	tde	tde	27.9	26.5	Active	Active	33.3	inhibition in vivo at 25 mg/kg [6]: 58%; Activity (Mus musculus [8]): 7%; Activity (Mus musculus [9]): Non-toxic; fold change (FC) [14]: 7.8; fold change (FC) [15]: 11.9; fold change (FC) [16]: 10; fold change (FC) [18]: 12; Activity [27]: 33.3%
Cn1cc(-c2csc(-c3c[nH]c4ccccc34)n2)c2cccnc21	41.9	0.33	Dose-dependent effect	4.11	Dose-dependent effect	> 100	41.9	0.75	40.2	tde	Active	tde	tde	tde	tde	19.9	25.8	Active	Active	33.3	Activity (Meso2 [28]): Active; Activity (STO [29]): Active; Activity (Meso2 [30]): Active; Activity (STO [31]): Active; inhibition in vivo at 50 mg/kg [32]: 75%; Activity (Mus musculus [33]): 1%; Activity (Mus musculus [34]): Non-toxic; inhibition (Meso2 [35]): Active; inhibition (STO [36]): Active; Activity [27]: 33.3%
Cn1cc(-c2nc(-c3cn(C)c4ncccc34)cs2)c2ccccc21	–	0.61	Dose-dependent effect	16.8	Dose-dependent effect	18.8	–	–	–	–	–	–	–	–	–	–	–	–	–	–	–
Cn1cc(-c2csc(-c3c[nH]c4ccc(F)cc34)n2)c2cccnc21	–	0.54	Dose-dependent effect	13.3	Dose-dependent effect	15.4	–	–	–	–	–	–	–	–	–	–	–	–	–	–	–
CC(=O)O[C@H]1C(=O)[C@@]2(C)[C@H]([C@H](OC(=O)c3ccccc3)[C@]3(O)C[C@H](OC(=O)[C@H](O)[C@@H](NC(=O)c4ccccc4)c4ccccc4)C(C)=C1C3(C)C)[C@]1(OC(C)=O)CO[C@@H]1C[C@@H]2O	–	–	–	–	–	–	–	–	–	–	–	–	–	–	–	–	–	–	–	–	Activity (Meso2 [37]): Active; Activity (STO [38]): Active
Cn1cc(-c2nc(-c3c[nH]c4ncccc34)cs2)c2cc(F)ccc21	41.9	0.49	Dose-dependent effect	25.1	Dose-dependent effect	> 100	41.9	0.89	42.2	tde	Active	tde	tde	tde	tde	28.6	27.6	Active	Active	33.3	inhibition in vivo at 25 mg/kg [6]: 73%; Activity (Mus musculus [8]): 4%; Activity (Mus musculus [9]): Non-toxic; Activity [27]: 33.3%
